Experiment [1] concerns Mus musculus. Nature of the experiment: Percent change from vehicle in locomotor activity in mice at 17 mg/kg (ip) in 3 h. In kind it is functional.
Experiment [2] has as its system Mus musculus. Nature of the experiment: Percent change from vehicle in locomotor activity in mice at 5.6 mg/kg (ip) in 1 h. In kind it is functional.
Experiment [3] has as its system Mus musculus. Nature of the experiment: Percent change from vehicle in locomotor activity in mice at 5.6 mg/kg (ip) in 2 h. In kind it is functional.
The subject of experiment [4] is Mus musculus. Nature of the experiment: Percent change from vehicle in locomotor activity in mice at 5.6 mg/kg (ip) in 3 h. Format: functional.
In experiment [5] the test system is Mus musculus. Nature of the experiment: Percent change from vehicle in locomotor activity in mice at 5.6 mg/kg (ip) in 4 h. Format: functional.
In experiment [6] the test system is Mus musculus. Nature of the experiment: Percent change from vehicle in locomotor activity in mice at 56 mg/kg (ip) in 1 h. In kind it is functional.
The test system of experiment [7] is Mus musculus. Nature of the experiment: Percent change from vehicle in locomotor activity in mice at 56 mg/kg (ip) in 2 h. Format: functional.
Experiment [8] concerns Mus musculus. Nature of the experiment: Percent change from vehicle in locomotor activity in mice at 17 mg/kg (ip) in 1 h. Format: functional.
The subject of experiment [9] is Mus musculus. Nature of the experiment: Percent change from vehicle in locomotor activity in mice at 17 mg/kg (ip) in 2 h. Format: functional.
For experiment [10], the system named is Mus musculus. Nature of the experiment: Percent change from vehicle in locomotor activity in mice at 56 mg/kg (ip) in 4 h. In kind it is functional.
The species entered for experiment [11] is Mus musculus. Nature of the experiment: Effective dose for locomotor activity in mice in the peak hour. Format: functional.
For experiment [12], the system named is Rattus norvegicus. Nature of the experiment: Drug discrimination effect of compound in rats, expressed as percent of rats choosing the cocaine lever at dose 1 mg/kg (ip). Format: functional.
Experiment [13] deals with Rattus norvegicus. Nature of the experiment: Drug discrimination effect of compound in rats, expressed as percent of rats choosing the cocaine lever at dose 1.7 mg/kg (ip). Format: functional.
Experiment [14] relates to Rattus norvegicus. Nature of the experiment: Drug discrimination effect of compound in rats, expressed as percent of rats choosing the cocaine lever at dose 10 mg/kg (ip). In kind it is functional.
Experiment [15] deals with Rattus norvegicus. Nature of the experiment: Drug discrimination effect of compound in rats, expressed as percent of rats choosing the cocaine lever at dose 3 mg/kg (ip). Format: functional.
Experiment [16] concerns Rattus norvegicus. Nature of the experiment: Drug discrimination effect of compound in rats, expressed as percent of rats choosing the cocaine lever at dose 5.6 mg/kg (ip). Format: functional.
Experiment [17] relates to Rattus norvegicus. Nature of the experiment: Effective dose for drug discrimination effect in rat (ip). In kind it is functional. The gist of the method: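 Cocaine-trained rat drug discrimination, FR10, 10-min sessions. Compound in 0.5% methyl cellulose given ip 15 min before session, usually to 7-8 rats per dose. Doses were raised from ≤20% to ≥80% cocaine-lever choice, capped at 30 mg/kg, >50% loss of pressing, or side effects.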

Experiment [18] deals with Mus musculus. Nature of the experiment: Percent change from vehicle in locomotor activity in mice at 17 mg/kg (ip) in 4 h. Format: functional.
The test system of experiment [19] is Mus musculus. Nature of the experiment: Percent change from vehicle in locomotor activity in mice at 56 mg/kg (ip) in 3 h. In kind it is functional.
Experiment [20] deals with Sodium-dependent dopamine transporter (Rattus norvegicus, UniProt P23977). Nature of the experiment: Inhibitory concentration required to inhibit dopamine transporter DAT was determined by using [3H]WIN-35428 radioligand. The gist of the method:
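Competition binding at the DAT with 0.5 nM [3H]WIN35,428 (final concentration). Other procedures follow earlier published methods.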

Experiment [21] relates to Mus musculus. Nature of the experiment: Percent change in locomotor activity in mice at 3 mg/kg i.p. in 1 h. In kind it is functional. The conditions noted are these: route intraperitoneal. The gist of the method: (§1)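 Mice habituated 1/2 h to photocell activity chambers, then injected ip with compound homogenized in 0.5% methyl cellulose (10 mL/kg); vehicle controls; N = 5 or 6 per dose. Photobeam interruptions recorded in 10-min bins for 4 h, grouped into 1-h bins; one-way ANOVA with Newman-Keuls post hoc test (p < 0.05).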

The subject of experiment [22] is Mus musculus. Nature of the experiment: Percent change in locomotor activity in mice at 3 mg/kg i.p. in 2 h. In kind it is functional. The following applies: route intraperitoneal. The gist of the method:
as §1

Experiment [23] relates to Mus musculus. Nature of the experiment: Percent change in locomotor activity in mice at 3 mg/kg i.p. in 3 h. The conditions noted are these: route intraperitoneal. In kind it is functional. The gist of the method:
as §1

Experiment [24] has as its system Mus musculus. Nature of the experiment: Percent change in locomotor activity in mice at 3 mg/kg i.p. in 4 h. Format: functional. The conditions noted are these: route intraperitoneal. The gist of the method: as §1
Experiment [25] deals with Mus musculus. Nature of the experiment: Percent change from vehicle in locomotor activity in mice at 30 mg/kg (ip) in 1 h. Format: functional.
Experiment [26] concerns Mus musculus. Nature of the experiment: Percent change from vehicle in locomotor activity in mice at 30 mg/kg (ip) in 2 h. In kind it is functional.
In experiment [27] the test system is Mus musculus. Nature of the experiment: Percent change from vehicle in locomotor activity in mice at 30 mg/kg (ip) in 3 h. In kind it is functional.
Experiment [28] concerns Mus musculus. Nature of the experiment: Percent change from vehicle in locomotor activity in mice at 30 mg/kg (ip) in 4 h. Format: functional.
Experiment [29] relates to Mus musculus. Nature of the experiment: Percent change from vehicle in locomotor activity in mice at 0.3 mg/kg (ip) in 1 h. Format: functional.
Experiment [30] has as its system Mus musculus. Nature of the experiment: Percent change from vehicle in locomotor activity in mice at 0.3 mg/kg (ip) in 2 h. Format: functional.
Experiment [31] concerns Mus musculus. Nature of the experiment: Percent change from vehicle in locomotor activity in mice at 0.3 mg/kg (ip) in 3 h. Format: functional.
Experiment [32] has as its system Mus musculus. Nature of the experiment: Percent change from vehicle in locomotor activity in mice at 0.3 mg/kg (ip) in 4 h. Format: functional.
For experiment [33], the system named is Mus musculus. Nature of the experiment: Percent change in locomotor activity in mice at 1 mg/kg i.p. in 1 h. In kind it is functional. The conditions noted are these: route intraperitoneal.
Experiment [34] relates to Mus musculus. Nature of the experiment: Percent change in locomotor activity in mice at 1 mg/kg i.p. in 2 h. The following applies: route intraperitoneal. In kind it is functional. Summed up: as §1
In experiment [35] the test system is Mus musculus. Nature of the experiment: Percent change locomotor activity in mice at 1 mg/kg i.p. in 3 h. The conditions noted are these: route intraperitoneal. In kind it is functional. Summed up: as §1
Experiment [36] deals with Mus musculus. Nature of the experiment: Percent change in locomotor activity in mice at 1 mg/kg i.p. in 4 h. Format: functional. The conditions noted are these: route intraperitoneal. The gist of the method: as §1
Experiment [37] relates to Mus musculus. Nature of the experiment: Percent change from vehicle in locomotor activity in mice at 10 mg/kg (ip) in 1 h. In kind it is functional.
Experiment [38] concerns Mus musculus. Nature of the experiment: Percent change from vehicle in locomotor activity in mice at 10 mg/kg (ip) in 2 h. In kind it is functional.
The subject of experiment [39] is Mus musculus. Nature of the experiment: Percent change from vehicle in locomotor activity in mice at 10 mg/kg (ip) in 3 h. In kind it is functional.
Experiment [40] concerns Mus musculus. Nature of the experiment: Percent change from vehicle in locomotor activity in mice at 10 mg/kg (ip) in 4 h. In kind it is functional.
The species named for experiment [41] is Mus musculus. Nature of the experiment: Effective dose was evaluated for locomotor activity in mice in the peak hour; No stimulation. Format: functional, organism-based.
The target of experiment [42] is Norepinephrine transporter (Rattus norvegicus, UniProt Q9WTR4). Nature of the experiment: Binding affinity towards norepinephrine transporter was determined by using [3H]nisoxetine radioligand. The gist of the method: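 Competition binding at the NET with 0.5 nM [3H]nisoxetine (final concentration). Other procedures follow earlier published methods.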
Experiment [43] concerns Rattus norvegicus. Nature of the experiment: Drug discrimination effect of compound in rats, expressed as percent of rats choosing the cocaine lever at dose 17 mg/kg (ip). Format: functional.
The test system of experiment [44] is Rattus norvegicus. Nature of the experiment: Drug discrimination effect of compound in rats, expressed as percent of rats choosing the cocaine lever at dose 30 mg/kg (ip). Format: functional.
The target in experiment [45] is Sodium-dependent serotonin transporter (Rattus norvegicus, UniProt P31652). Nature of the experiment: Inhibitory concentration required to inhibit serotonin transporter 5-HTT was determined by using [3H]paroxetine radioligand. Summed up:
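Competition binding at the 5-HTT with 0.2 nM [3H]paroxetine (final concentration). Other procedures follow earlier published methods.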

From ChEMBL document CHEMBL1148376, “Synthesis, monoamine transporter binding properties, and behavioral pharmacology of a series of 3beta-(substituted phenyl)-2beta-(3'-substituted isoxazol-5-yl)tropanes” (J Med Chem, 2004) come the findings set out here.

pIC50: −log10 of the molar value. The source made the active and inactive calls. No cut-off for these calls is given here.

Sodium-dependent dopamine transporter, sequence (P23977 whole entry): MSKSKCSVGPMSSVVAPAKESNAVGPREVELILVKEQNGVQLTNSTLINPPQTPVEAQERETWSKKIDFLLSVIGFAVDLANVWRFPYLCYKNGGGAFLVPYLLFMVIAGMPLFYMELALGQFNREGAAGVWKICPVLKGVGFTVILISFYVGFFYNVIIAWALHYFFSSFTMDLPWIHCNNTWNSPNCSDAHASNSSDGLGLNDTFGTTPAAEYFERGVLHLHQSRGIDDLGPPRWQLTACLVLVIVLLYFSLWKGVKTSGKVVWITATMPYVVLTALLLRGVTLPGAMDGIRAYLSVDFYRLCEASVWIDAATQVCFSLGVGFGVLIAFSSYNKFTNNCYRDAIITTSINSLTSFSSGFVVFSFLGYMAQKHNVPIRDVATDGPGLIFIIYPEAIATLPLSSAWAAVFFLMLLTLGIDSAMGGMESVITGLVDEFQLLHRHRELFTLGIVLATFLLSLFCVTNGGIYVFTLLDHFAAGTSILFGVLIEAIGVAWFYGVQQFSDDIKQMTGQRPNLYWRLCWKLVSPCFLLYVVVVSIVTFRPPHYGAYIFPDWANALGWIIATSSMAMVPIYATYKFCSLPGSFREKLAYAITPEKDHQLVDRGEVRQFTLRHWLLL
Norepinephrine transporter, sequence (Q9WTR4 whole entry): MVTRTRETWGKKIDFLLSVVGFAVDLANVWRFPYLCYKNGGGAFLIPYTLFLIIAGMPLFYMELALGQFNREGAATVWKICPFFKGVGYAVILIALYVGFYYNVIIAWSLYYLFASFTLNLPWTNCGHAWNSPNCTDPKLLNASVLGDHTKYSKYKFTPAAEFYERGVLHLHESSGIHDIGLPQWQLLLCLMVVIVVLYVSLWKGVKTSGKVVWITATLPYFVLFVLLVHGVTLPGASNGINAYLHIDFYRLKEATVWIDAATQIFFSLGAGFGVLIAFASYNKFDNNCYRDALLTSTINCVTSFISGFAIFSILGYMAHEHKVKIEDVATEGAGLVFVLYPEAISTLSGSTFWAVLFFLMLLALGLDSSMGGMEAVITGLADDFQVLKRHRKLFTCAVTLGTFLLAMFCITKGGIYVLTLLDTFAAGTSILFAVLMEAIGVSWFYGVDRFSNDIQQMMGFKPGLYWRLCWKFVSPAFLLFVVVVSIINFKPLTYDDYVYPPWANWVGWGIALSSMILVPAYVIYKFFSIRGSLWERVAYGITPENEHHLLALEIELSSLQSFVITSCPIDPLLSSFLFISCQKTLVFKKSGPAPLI
Sodium-dependent serotonin transporter, sequence (P31652 whole entry): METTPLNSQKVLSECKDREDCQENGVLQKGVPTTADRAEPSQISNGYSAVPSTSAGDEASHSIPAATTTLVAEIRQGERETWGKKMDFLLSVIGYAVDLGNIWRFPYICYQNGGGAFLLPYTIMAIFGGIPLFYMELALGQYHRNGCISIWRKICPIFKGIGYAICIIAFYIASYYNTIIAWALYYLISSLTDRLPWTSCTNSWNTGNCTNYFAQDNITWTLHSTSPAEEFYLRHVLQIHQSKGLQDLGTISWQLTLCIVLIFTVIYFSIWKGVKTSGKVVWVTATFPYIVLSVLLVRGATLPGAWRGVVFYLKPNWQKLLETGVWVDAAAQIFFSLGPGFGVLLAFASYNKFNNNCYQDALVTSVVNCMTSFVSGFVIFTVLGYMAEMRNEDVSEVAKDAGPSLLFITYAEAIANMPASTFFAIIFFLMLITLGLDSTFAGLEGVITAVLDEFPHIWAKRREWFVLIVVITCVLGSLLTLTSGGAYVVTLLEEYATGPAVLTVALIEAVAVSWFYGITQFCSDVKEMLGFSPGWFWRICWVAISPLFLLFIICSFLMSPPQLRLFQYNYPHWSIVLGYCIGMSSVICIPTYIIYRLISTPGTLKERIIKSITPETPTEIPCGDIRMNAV

On to `COC(=O)[C@@H]1C2CC[C@@H](C[C@@H]1OC(=O)c1ccccc1)N2C` (single isomer, unassigned) [COCAINE], for which the Change in experiment [1] was -53%; in experiment [2] it was 5%; in [3], -26%; in experiment [4] it was -53%; in experiment [5] it was -1%; in experiment [6], 452%. In addition, the Change in [7] was 201%; in experiment [8], 179%; in [9], -7%; in experiment [10], -24%; in experiment [18] it was -26%; in [19], -47%. Besides, the ED50 was 18.8 mg/kg in [11] and 2.64 mg/kg in experiment [17]. The Drug discrimination effect in experiment [12] is 21%; in experiment [13] it was 32%; in experiment [14], 97%; in [15], 59%; in experiment [16], 82%.
`Cc1ccc(-c2cc(C3C(c4ccc(C)cc4)CC4CCC3N4C)on2)cc1` (configuration not stated): the figures for the pIC50 in [20], in experiment [42] and in experiment [45] were 7.89, under 4.00 and under 4.00, respectively. Also, the Change in experiment [21] is 1%; in experiment [22], 10%; in [23], 73%; in experiment [24], 29%; in [25] it was -19%; in [26], -26%. The Change in experiment [27] is given as -37%; in [28], -43%; in experiment [29], -17%; in experiment [30] it was 60%; in [31], 102%; in experiment [32], -48%. Besides, the Change is listed as -5% in experiment [33]; -6% in experiment [34]; 76% in experiment [35]; -30% in experiment [36]; -30% in experiment [37]; 34% in experiment [38]. The values for the Change in [39] and in experiment [40] were -38% and -7%, respectively. In addition, the ED50 result in experiment [41] is “inactive”. In addition, the Drug discrimination effect in experiment [14] was 0%; in experiment [43], 33%; in experiment [15], 0%; in [44], 67%.

The term ED50 denotes the midpoint of the dose-response relation. A word on the pIC50: it is the negative decadic logarithm of the IC50, by convention in mol/L. A low value points to a large IC50.
